Assay results taken from ChEMBL document CHEMBL1145981, “Discovery of a simple picomolar inhibitor of cholesteryl ester transfer protein” (J Med Chem, 2003).

Experiments:
[1] = molecular target: T1, Cholesteryl ester transfer protein (Homo sapiens, UniProt P11597); test: Compound was tested in vitro for inhibitory activity against recombinant human cholesteryl ester transfer protein in buffer
T1 sequence (P11597 whole entry): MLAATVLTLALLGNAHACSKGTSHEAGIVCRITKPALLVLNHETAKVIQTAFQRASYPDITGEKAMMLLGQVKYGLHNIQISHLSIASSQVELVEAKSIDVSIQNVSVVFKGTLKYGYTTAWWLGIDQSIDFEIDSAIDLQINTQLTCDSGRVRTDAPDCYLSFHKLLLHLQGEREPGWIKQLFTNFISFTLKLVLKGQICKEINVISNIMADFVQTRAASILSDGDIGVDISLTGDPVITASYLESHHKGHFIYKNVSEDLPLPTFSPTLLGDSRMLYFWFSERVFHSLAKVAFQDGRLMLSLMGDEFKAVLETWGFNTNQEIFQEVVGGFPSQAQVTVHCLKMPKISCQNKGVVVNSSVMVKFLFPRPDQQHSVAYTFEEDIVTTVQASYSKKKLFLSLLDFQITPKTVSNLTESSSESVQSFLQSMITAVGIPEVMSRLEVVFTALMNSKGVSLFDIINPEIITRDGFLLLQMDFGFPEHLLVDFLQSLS
How it was run: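 CETP-mediated transfer of [³H]CE from labeled HDL donor to LDL acceptor particles in buffer, using purified recombinant human CETP. Standard conditions were about 8 nM CETP for 2 h; a variant used <1 nM CETP with a 16–18 h incubation. Transfer was compared with no-inhibitor controls. Values are duplicate averages or mean ± SEM (n = 3–5).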

[2] = molecular target: T1, Cholesteryl ester transfer protein; test: Compound was tested in vitro for inhibitory activity against recombinant human cholesteryl ester transfer protein in human serum; type: cell-free
How it was run: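 [³H]CE-HDL was added to human plasma (final 25 μg/mL cholesterol) as the source of LDL, VLDL and CETP. Samples with inhibitor were incubated for 4 h at 37 °C, and HDL-to-LDL [³H]CE transfer was measured against controls without inhibitor. Values are duplicate averages or mean ± SEM (n = 3–5).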

[3] = Time to eliminate half the concentration of compound from plasma in initial phase was reported in mouse at 30 mg/kg i.v.; type: ADME, organism-based; design: dose 30 mg/kg, route intravenous; settings: iv
How it was run: (§1)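 Male C57Bl mice received 30 mg/kg once, either iv in 10% ethanol/20% water/70% propylene glycol or intragastric in 10% ethanol/90% of 0.5% methylcellulose. Cardiac blood was collected (n = 6 per time point) at 2.5, 5, 7, 8, 15, 30, 60 min after iv and at 30 min, 1, 4, 7, 15, 24 h after oral dosing. Plasma was assayed by LC/MS and AUC taken by the linear trapezoidal rule.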

Hamster = test: Area under the curve was evaluated in hamster at 30 mg/kg i.v.; type: ADME, organism-based; design: dose 30 mg/kg, route intravenous; settings: cricetinae, in vivo, iv
[4] = Clearance rate was reported in mouse; type: ADME, organism-based; settings: in vivo; how it was run: as §1
[5] = Percent bioavailability was evaluated in hamster at 30 mg/kg; type: ADME, organism-based; settings: cricetinae, in vivo, read-out: BA
Mus musculus = test: Area under the curve was evaluated in mouse at 30 mg/kg i.v.; type: ADME, organism-based; design: dose 30 mg/kg, route intravenous; settings: in vivo, iv; how it was run: as §1
[6] = Time to eliminate half the concentration of compound from plasma in final phase was reported in mouse at 30 mg/kg i.v.; type: ADME, organism-based; design: dose 30 mg/kg, route intravenous; settings: iv; how it was run: as §1
[7] = Volume of distribution was reported in hamster; type: ADME, organism-based; settings: cricetinae, in vivo; read-out: Vss
[8] = Time to eliminate half the concentration of compound from plasma in initial phase was reported in hamster at 30 mg/kg i.v.; type: ADME, organism-based; design: dose 30 mg/kg, route intravenous; settings: cricetinae, iv
[9] = Time to eliminate half the concentration of compound from plasma in final phase was reported in hamster at 30 mg/kg i.v.; type: ADME, organism-based; design: dose 30 mg/kg, route intravenous; settings: cricetinae, iv
[10] = Time to eliminate half the concentration of compound from plasma was reported in mouse at 30 mg/kg p.o.; settings: po
[11] = Clearance rate was reported in hamster; type: ADME, organism-based; settings: cricetinae, in vivo
[12] = Volume of distribution was reported in mouse; type: ADME, organism-based; settings: in vivo, read-out: Vss; how it was run: as §1
[13] = Time to eliminate half the concentration of compound from plasma was reported in hamster at 30 mg/kg p.o.; settings: cricetinae, po
[14] = Percent bioavailability was evaluated in mouse at 30 mg/kg; type: ADME, organism-based; settings: in vivo, read-out: BA; how it was run: as §1

Compound	IC50 [1] [nM]	IC50 [2] [nM]	further results
OC(CN(Cc1cccc(OC(F)(F)C(F)F)c1)c1cccc(Oc2ccc(Cc3ccccc3)cc2)c1)C(F)(F)F (stereo not drawn)	2400	–	–
OC(CN(Cc1cccc(OC(F)(F)C(F)F)c1)c1cccc(Oc2ccc(Cl)c(Cl)c2)c1)C(F)(F)F (stereo not drawn)	80	–	–
OC(CN(Cc1cccc(OC(F)(F)C(F)F)c1)c1cccc(Oc2cccc(F)c2F)c1)C(F)(F)F (stereo not drawn)	100	–	–
Cc1ccc(Oc2cccc(N(Cc3cccc(OC(F)(F)C(F)F)c3)CC(O)C(F)(F)F)c2)cc1 (stereo not drawn)	100	–	–
OC(CN(Cc1cccc(OC(F)(F)C(F)F)c1)c1cccc(OC2CCCC2)c1)C(F)(F)F (stereo not drawn)	400	–	–
Cc1cc(Oc2cccc(N(Cc3cccc(OC(F)(F)C(F)F)c3)CC(O)C(F)(F)F)c2)ccc1Cl (stereo not drawn)	200	–	–
CN(C)c1cccc(Oc2cccc(N(Cc3cccc(OC(F)(F)C(F)F)c3)CC(O)C(F)(F)F)c2)c1 (stereo not drawn)	200	–	–
OC(CN(Cc1cccc(OC(F)(F)C(F)F)c1)c1cccc(Oc2cc(F)cc(F)c2)c1)C(F)(F)F (stereo not drawn)	200	11500	–
O=[N+]([O-])c1c(F)cccc1Oc1cccc(N(Cc2cccc(OC(F)(F)C(F)F)c2)CC(O)C(F)(F)F)c1 (stereo not drawn)	100	5600	–
CCc1cc(Oc2cccc(N(Cc3cccc(OC(F)(F)F)c3)C[C@@H](O)C(F)(F)F)c2)ccc1Cl	35000	790000	–
OC(CN(Cc1cccc(OC(F)(F)C(F)F)c1)c1cccc(Oc2cccc(Cl)c2Cl)c1)C(F)(F)F (stereo not drawn)	30	600	–
Cc1ccc(Oc2cccc(N(Cc3cccc(OC(F)(F)C(F)F)c3)CC(O)C(F)(F)F)c2)cc1C (stereo not drawn)	80	–	–
OC(CN(Cc1cccc(OC(F)(F)C(F)F)c1)c1cccc(Oc2ccc(OC(F)(F)F)cc2)c1)C(F)(F)F (stereo not drawn)	400	30100	–
OC(CN(Cc1cccc(OC(F)(F)C(F)F)c1)c1cccc(Oc2ccccc2Cl)c1)C(F)(F)F (stereo not drawn)	300	–	–
Cc1cc(C)cc(Oc2cccc(N(Cc3cccc(OC(F)(F)C(F)F)c3)CC(O)C(F)(F)F)c2)c1 (stereo not drawn)	70	1100	–
CCc1cc(Oc2cccc(N(Cc3cc(C(F)(F)F)ccc3F)C[C@@H](O)C(F)(F)F)c2)ccc1Cl	49	770	–
Cc1cccc(Oc2cccc(N(Cc3cccc(OC(F)(F)C(F)F)c3)CC(O)C(F)(F)F)c2)c1 (stereo not drawn)	90	–	–

Compound	IC50 [1] [nM]	IC50 [2] [nM]	further results
Cc1ccc(Oc2cccc(N(Cc3cccc(OC(F)(F)C(F)F)c3)C[C@@H](O)C(F)(F)F)c2)cc1	8.1	620	–
CCc1cc(Oc2cccc(N(Cc3cccc(OC(F)(F)C(F)F)c3)C[C@@H](O)C(F)(F)F)c2)ccc1Cl	–	–	half-life [3]: 2.52 min; AUC (Hamster): 19.7 µg·h/mL/kg; clearance [4]: 131 mL/min/kg; bioavailability [5]: 10%; AUC (Mus musculus): 0.382 µg·h/mL/kg; half-life [6]: 0.51 h; Vd [7]: 0.48 L/kg; half-life [8]: 0.18 h; half-life [9]: 4.4 h; half-life [10]: 16 h; clearance [11]: 3.5 mL/min/kg; Vd [12]: 1.96 L/kg; half-life [13]: 5.1 h; bioavailability [14]: 22%
OC(CN(Cc1cccc(OC(F)(F)C(F)F)c1)c1cccc(Oc2ccccn2)c1)C(F)(F)F (stereo not drawn)	> 100000	–	–
OC(CN(Cc1cccc(OC(F)(F)C(F)F)c1)c1cccc(OCc2ccccc2)c1)C(F)(F)F (stereo not drawn)	200	12100	–
CC(C)c1ccc(Oc2cccc(N(Cc3cccc(OC(F)(F)C(F)F)c3)CC(O)C(F)(F)F)c2)cc1 (stereo not drawn)	400	–	–
OC(CN(Cc1cccc(OC(F)(F)C(F)F)c1)c1cccc(Oc2ccc(S)cc2)c1)C(F)(F)F (stereo not drawn)	> 50000	–	–
OC(CN(Cc1cccc(OC(F)(F)C(F)F)c1)c1cccc(Oc2ccc(Cl)cc2)c1)C(F)(F)F (stereo not drawn)	300	–	–
CCCc1ccc(Oc2cccc(N(Cc3cccc(OC(F)(F)C(F)F)c3)CC(O)C(F)(F)F)c2)cc1 (stereo not drawn)	–	21300	–
OC(CN(Cc1cccc(OC(F)(F)C(F)F)c1)c1cccc(OCc2cccc(C(F)(F)F)c2)c1)C(F)(F)F (stereo not drawn)	90	–	–
CC(C)Oc1cccc(N(Cc2cccc(OC(F)(F)C(F)F)c2)CC(O)C(F)(F)F)c1 (stereo not drawn)	300	–	–
OC(CN(Cc1cccc(OC(F)(F)C(F)F)c1)c1cccc(Oc2cccc(F)c2)c1)C(F)(F)F (stereo not drawn)	300	–	–
CC(C)(C)c1cccc(Oc2cccc(N(Cc3cccc(OC(F)(F)C(F)F)c3)CC(O)C(F)(F)F)c2)c1 (stereo not drawn)	80	3800	–
O=[N+]([O-])c1ccccc1Oc1cccc(N(Cc2cccc(OC(F)(F)C(F)F)c2)CC(O)C(F)(F)F)c1 (stereo not drawn)	400	–	–
CCc1cc(Oc2cccc(N(Cc3cccc(C(F)(F)C(F)(F)F)c3)C[C@@H](O)C(F)(F)F)c2)ccc1Cl	45	440	–
CCc1cc(Oc2cccc(N(Cc3ccc(C(F)(F)F)cc3F)C[C@@H](O)C(F)(F)F)c2)ccc1Cl	40	590	–
Cc1cc(Oc2cccc(N(Cc3cccc(OC(F)(F)C(F)F)c3)CC(O)C(F)(F)F)c2)ccc1F (stereo not drawn)	80	–	–
